# Results collected from several papers.
# Compare with care: the assays were run in different laboratories. pIC50: −log10 of the molar value.
Compound,tested on,assay,system,setting,measurement,value
OC[C@@H](O)[C@@H](O)[C@H](O)[C@H](O)CO,,,Caco-2,,Papp A→B,0.249 ×10⁻⁶ cm/s
CC(C)(C)[C@H](NC(=O)[C@H](CCONC(=N)N)NC(=O)Cc1ccc(CNC(=N)N)cc1)C(=O)N[C@@H](CCONC(=N)N)C(=O)NCc1ccc(C(=N)N)cc1,,,"male Sprague-Dawley rat, plasma","intravenous, 1 mg/kg",AUC(0-t),2090 ng·h/mL
O=C([O-])C(=O)[O-].[NH-][C@@H]1CCCC[C@H]1[NH-].[Pt+4] (relative stereo),,,"rat, plasma","intravenous, 5 mg/kg",AUC(0-inf),2540 ng·h/mL
CCCCCCCCCCCC(=O)NC(C)(C)C(=O)N1CCC[C@H]1C(=O)NC(C)(C)C(=O)NC(C)(C)C(=O)N1CCC[C@H]1C(=O)NC(C)(C)C(=O)NC(C)(C)C(=O)N1CCC[C@H]1C(=O)N[C@@H](C)C(=O)NC(C)(C)C(=O)NCCC(=O)N[C@@H](C)C(=O)NC(C)(C)C(=O)NC(C)(C)C(=O)NCCC(=O)NC(C)(C)C(=O)NC(C)(C)C(=O)NC(C)(C)C(=O)N[C@@H](C)C(=O)NCCC(=O)O,HCT-116,"cell growth or viability, MTT",,24 h,pIC50,6.00
O=c1c(O[C@@H]2O[C@H](CO)[C@@H](O)[C@H](O)[C@H]2O)c(-c2ccc(O)cc2)oc2cc(O)cc(O)c12,HCT-116,"cell growth or viability, WST-1",,,pIC50,4.44
Cl.Cl.O=C(CCN1CCCCC1)c1ccc(-c2ccc(C(=O)CCN3CCCCC3)cc2)cc1,,,"Sprague-Dawley rat, plasma","oral, 100 mg/kg",AUC(0-t),978 ng·h/mL
COC(=O)C(NC(=O)c1cn(CCCCCF)c2ccccc12)C(C)(C)C (centres unmarked),,,"male Sprague-Dawley rat, plasma","subcutaneous, 200 µg/kg",AUC(0-t),37.7 ng·h/mL
O=C(Nc1ccc2c(c1)B(O)OC2)c1ccc(Oc2ccccc2)cc1,,,PAMPA,"200 µM, 5 h, pH 7.4",Papp,0.82 ×10⁻⁶ cm/s
CC[C@@H]1CN2CCc3c([nH]c4cccc(OC)c34)[C@H]2C[C@@H]1/C(=C\OC)C(=O)OC,,,Caco-2,pH 7.4,Papp A→B,14.2 cm/s
N=c1c2c(-c3ccccc3)c(-c3ccccc3)n(Cc3ccccc3)c2ncn1[C@H]1CC[C@H](O)CC1,,,"female minipig, plasma","oral, 2.5 mg/kg, single dose",Cmax,785 ng/mL
CN(C)C(=O)Oc1cc(OC(=O)N(C)C)cc(-c2cc3ccc(O)cc3o2)c1,,,"male rat, plasma","intravenous, 5 mg/kg",AUC(0-t),589 ng·h/mL
